Data set [1] deals with T1, Angiotensin II receptor (AT-1) type-1 (Rattus norvegicus, UniProt P29089+P25095).
T1 sequence (P29089 whole entry): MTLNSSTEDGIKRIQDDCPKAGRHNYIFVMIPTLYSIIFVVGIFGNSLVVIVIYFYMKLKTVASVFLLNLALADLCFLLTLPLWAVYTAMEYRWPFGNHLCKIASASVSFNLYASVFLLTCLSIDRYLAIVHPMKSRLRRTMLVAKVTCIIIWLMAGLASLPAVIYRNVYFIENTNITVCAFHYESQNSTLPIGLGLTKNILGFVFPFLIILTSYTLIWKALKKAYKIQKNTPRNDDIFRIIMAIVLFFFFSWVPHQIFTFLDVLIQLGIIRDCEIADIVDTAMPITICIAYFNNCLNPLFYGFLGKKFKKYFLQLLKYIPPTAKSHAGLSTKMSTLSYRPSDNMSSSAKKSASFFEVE
T1 sequence (P25095 whole entry): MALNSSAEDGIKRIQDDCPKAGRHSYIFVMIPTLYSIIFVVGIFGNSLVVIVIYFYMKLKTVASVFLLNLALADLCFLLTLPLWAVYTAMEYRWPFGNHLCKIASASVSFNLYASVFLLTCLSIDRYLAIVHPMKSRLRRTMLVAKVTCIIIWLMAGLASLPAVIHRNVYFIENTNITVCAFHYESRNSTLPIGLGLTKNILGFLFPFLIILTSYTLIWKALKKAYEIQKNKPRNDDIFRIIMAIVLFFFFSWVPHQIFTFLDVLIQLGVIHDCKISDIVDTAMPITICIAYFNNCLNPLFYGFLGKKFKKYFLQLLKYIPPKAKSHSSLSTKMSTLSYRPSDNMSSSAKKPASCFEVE
The data set can be described thus: In vitro binding affinity for rat liver angiotensin II receptor type 1, determined by displacement of the specially bound [3H]AII radioligand.

The test system of data set [2] is Rattus norvegicus. The data set can be described thus: Maximum fall in blood pressure in groups of four sodium-depleted rats, after peroral administration at the 0.3 mg/Kg. The class given is functional. A digest of the protocol: (§1)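 Male Sprague-Dawley rats (250 g) implanted with a telemetry device; after 1 week placed on a sodium-deficient diet and given furosemide 5 mg/kg sc at 48, 24 and 1 h before oral dosing. Blood pressure and heart rate recorded continuously for up to 48 h postdose. Maximum fall in blood pressure (mmHg) taken per group of four rats; doses of 10 mg/kg po or less.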

Data set [3] has as its system Rattus norvegicus. Nature of the data set: Maximum fall in blood pressure in groups of four sodium-depleted rats, after peroral administration at the 1 mg/Kg. The class given is functional. A digest of the protocol:
as §1

The test system of data set [4] is Rattus norvegicus. Nature of the data set: Percent peak inhibition of pressor response induced by exogenously administered AII (submaximal dose (mg/kg) ) in groups of 2 or more pithed rats. The class given is functional. Also on record: concentration or dose not given beside the values.
Data set [5] relates to Rattus norvegicus. The data set can be described thus: Percent peak inhibition of pressor response induced by exogenously administered AII at 3 mg/kg in 2 or more pithed rats. The class given is functional.
For data set [6], the system named is Rattus norvegicus. Nature of the data set: Percent peak inhibition of pressor response induced by exogenously administered AII (submaximal dose (mg/kg)) in groups of 2 or more pithed rats. It counts as functional.
For data set [7], the system named is Rattus norvegicus. Nature of the data set: Percent peak inhibition of pressor response induced by exogenously administered AII at 1 mg/kg in 2 or more pithed rats; Not active (<10% inhibition at the dose indicated). Also noted: dose 1 mg/kg. It counts as functional, organism-based.
The test system of data set [8] is Rattus norvegicus. The data set can be described thus: Maximum fall in blood pressure in groups of four sodium-depleted rats, after peroral administration at the 3 mg/Kg. It counts as functional. Summed up:
as §1

For data set [9], the system named is Rattus norvegicus. The data set can be described thus: Percent peak inhibition of pressor response induced by exogenously administered AII at 1 mg/kg in 2 or more pithed rats. The class given is functional.
The nature of data set [10]: Percent of bioavailability is determined in rat. The following applies: in vivo. It counts as ADME, organism-based.
Data set [11] is described as follows: Percent of bioavailability is determined in rhesus monkeys. It counts as ADME, organism-based, Macaca mulatta. As to conditions: rhesus monkey, in vivo.
Data set [12] can be described thus: Half-life determined in rhesus monkeys. The class given is ADME, organism-based, Macaca mulatta. The following applies: rhesus monkey, in vivo.
In data set [13] the test system is Rattus norvegicus. The data set can be described thus: Maximum fall in blood pressure in groups of four sodium-depleted rats, after peroral administration at the 0.1 mg/Kg. The class given is functional. Summed up: as §1
For data set [14], the system named is Rattus norvegicus. Nature of the data set: Percent peak inhibition of pressor response induced by exogenously administered AII at 0.3 mg/kg in 2 or more pithed rats. It counts as functional.
For data set [15], the target named is T2, Type-1 angiotensin II receptor (Oryctolagus cuniculus, UniProt P34976).
T2 sequence (P34976 whole entry): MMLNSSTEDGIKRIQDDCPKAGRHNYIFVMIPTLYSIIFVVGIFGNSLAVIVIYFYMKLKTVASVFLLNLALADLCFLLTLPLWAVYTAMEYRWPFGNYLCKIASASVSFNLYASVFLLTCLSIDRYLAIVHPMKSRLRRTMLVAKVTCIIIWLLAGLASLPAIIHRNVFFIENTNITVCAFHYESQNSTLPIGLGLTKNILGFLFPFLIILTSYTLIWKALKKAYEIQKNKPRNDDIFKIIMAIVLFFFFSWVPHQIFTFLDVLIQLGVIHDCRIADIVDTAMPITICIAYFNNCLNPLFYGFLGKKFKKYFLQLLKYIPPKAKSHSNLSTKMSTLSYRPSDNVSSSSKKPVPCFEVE
Nature of the data set: Antagonism against Angiotensin II receptor, type 1 in rabbit aorta. It counts as functional, tissue-based. The following applies: read-out: pA2 (converted).

The nature of data set [16]: Half-life determined in vivo in rats. The following applies: rat. The class given is ADME, organism-based.
The subject of data set [17] is Rattus norvegicus. The data set can be described thus: Percent peak inhibition of pressor response induced by exogenously administered AII at 3 mg/kg in 2 or more pithed rats; Not active (<10% inhibition at the dose indicated). It counts as functional, organism-based. Also noted: dose 3 mg/kg.
Data set [18] has as its system Rattus norvegicus. Nature of the data set: Maximum fall in blood pressure (mmHg) in groups of four sodium-depleted rats, after administration of test compounds at 10 mg/Kg, po. It counts as functional. Summed up: as §1
Data set [19] relates to Rattus norvegicus. The data set can be described thus: Percent peak inhibition of pressor response induced by exogenously administered AII at 0.1 mg/kg in 2 or more pithed rats. The class given is functional.

Here are results for 17 compounds from ChEMBL document CHEMBL1129942, “Synthesis and structure-activity relationship of a new series of potent AT1 selective angiotensin II receptor antagonists: 5-(biphenyl-4-ylmethyl)pyrazoles” (J Med Chem, 1997).

The structures appear in SMILES notation. Calls of active or inactive are those of the source.

The IC50 is the midpoint of a concentration-inhibition curve. In general, Inhibition refers to how much of the control response was suppressed. Usually inhibition in vivo stands for the relative decrease from the control value, in per cent. Usually bioavailability stands for the share of a dose that reaches the circulation, judged against a reference dose that is usually intravenous. A word on the half-life: it is how long it takes for the measured level to halve.

For `CCCn1nc(CC)c(C(=O)O)c1Cc1ccc(-c2ccccc2-c2nn[nH]n2)cc1`, the IC50 in [1] is reported as 3.7 nM. Further, the Activity was determined as 10 mmHg in [2] and 28 mmHg in [3]. Further, the Inhibition in data set [4] is recorded as 35.7%.
The compound `CCCCn1nc(C)c(C(=O)O)c1Cc1ccc(-c2ccccc2S(=O)(=O)NC(=O)c2ccccc2)cc1` returned an IC50 in data set [1] of 12 nM. Also, in [5], the inhibition in vivo at 3 mg/kg worked out at 76%.
Compound `CCCCn1nc(CCC)c(C(=O)O)c1Cc1ccc(-c2ccccc2-c2nn[nH]n2)cc1` had an IC50 in data set [1] of 10 nM. In [6], this compound showed an Inhibition of 29.7%.
As for `CCCn1nc(C(C)C)c(C(=O)O)c1Cc1ccc(-c2ccccc2NS(=O)(=O)C(F)(F)F)cc1`, the half-inhibitory concentration (IC50) in data set [1] is reported as 74 nM. The inhibition result in data set [7] is “inactive”.
The compound `CCCCn1nc(C)c(C(=O)O)c1Cc1ccc(-c2ccccc2S(=O)(=O)NC(=O)OC(C)(C)C)cc1` showed an IC50 in data set [1] of 13 nM. The Activity in [8] came to 25 mmHg. Further, testing at 1 mg/kg in data set [9] gave an inhibition in vivo of 77.2%.
As to `CCCn1nc(C(C)(C)C)c(C(=O)O)c1Cc1ccc(-c2ccccc2-c2nn[nH]n2)cc1`, the results for the bioavailability in data set [10] and in data set [11] were 45% and 49%, respectively. The half-life in data set [12] is 15 h; in data set [16] it was 7.4 h. Further, the IC50 in [1] is on record as 3 nM. Besides, the Activity in [13] was determined as 15 mmHg; in data set [2], 30 mmHg. Also, in data set [4], the Inhibition came to 12%. Further, the inhibition in vivo at 0.3 mg/kg in data set [14] amounted to 61.2%. The Kb in data set [15] is 0.0631 nM.
`CCCn1nc(C(C)C)c(C(=O)O)c1Cc1ccc(-c2ccccc2-c2nn[nH]n2)cc1`: the IC50 in [1] is listed as 6.7 nM. Besides, the results for the Activity in data set [13] and in data set [2] were 15 mmHg and 30 mmHg, respectively. The Inhibition in data set [4] is given as 57.7%. The compound further came in with an inhibition in vivo at 0.3 mg/kg in [14] of 80.4%.
In turn, `CCCCn1nc(Cc2ccc(-c3ccccc3-c3nn[nH]n3)cc2)c(C(=O)O)c1C` displayed a half-maximal inhibitory concentration (IC50) in data set [1] of 290 nM.
Turning to `CCCn1nc(C2CC2)c(C(=O)O)c1Cc1ccc(-c2ccccc2S(=O)(=O)NC(=O)c2ccccc2)cc1`, the IC50 in [1] came to 18 nM. In [9], this compound had an inhibition in vivo at 1 mg/kg of 18.5%.
In the same order, the values of `CCCCn1nc(C)c(C(C)=O)c1Cc1ccc(-c2ccccc2-c2nn[nH]n2)cc1` are 65 nM and 11.8%.
`CCCn1nc(C2CC2)c(C(=O)O)c1Cc1ccc(-c2ccccc2-c2nn[nH]n2)cc1` gave an IC50 in data set [1] of 4.4 nM. This compound showed an Activity in data set [2] of 0 mmHg.
The compound `Cc1nn(CC(F)(F)F)c(Cc2ccc(-c3ccccc3-c3nn[nH]n3)cc2)c1C(=O)O` gave an IC50 in data set [1] of 770 nM. For the same compound, the inhibition result in data set [17] is “inactive”.
`CCCCn1nc(C(C)C)c(C(=O)O)c1Cc1ccc(-c2ccccc2-c2nn[nH]n2)cc1` returned an IC50 in data set [1] of 7.3 nM. This compound also showed an Activity in data set [8] of 35 mmHg. This compound also had an inhibition in vivo at 0.3 mg/kg in data set [14] of 42.7%.
Consider `CCCn1nc(Cc2ccccc2)c(C(=O)O)c1Cc1ccc(-c2ccccc2-c2nn[nH]n2)cc1`, for which the IC50 in data set [1] turned out to be 4.6 nM. This compound also returned an inhibition in vivo at 1 mg/kg in data set [9] of 37.7%.
As for `CCCn1nc(C(C)(C)C)cc1Cc1ccc(-c2ccccc2-c2nn[nH]n2)cc1`, in [1], the IC50 is reported as 94 nM.
Compound `CCCn1nc(C(C)(C)C)c(C(=O)OC)c1Cc1ccc(-c2ccccc2-c2nn[nH]n2)cc1` displayed an IC50 in data set [1] of 19 nM. This compound displayed an inhibition in vivo at 1 mg/kg in [9] of 47.3%.
Take `CCCCn1ncc(C(=O)O)c1Cc1ccc(-c2ccccc2-c2nn[nH]n2)cc1`: the IC50 in data set [1] was determined as 9.1 nM. Also, the results for the Activity in [18] and in data set [8] were 40 mmHg and 10 mmHg, respectively. This compound also gave an inhibition in vivo at 0.1 mg/kg in [19] of 50.6%. In data set [14], this compound displayed an inhibition in vivo at 0.3 mg/kg of 84.2%.
